In data set [1] the target is T1, Tumour suppressor p53/oncoprotein Mdm2 (Homo sapiens, UniProt Q00987). The data set is classed as protein assay.
In data set [2] the target is T1, Tumour suppressor p53/oncoprotein Mdm2. The data set is classed as protein assay. The source holds these as a separate data set.
Data set [3] concerns SJSA-1. Nature of the data set: cells. The following applies: Homo sapiens, SJSA-1, 72 h.
The test system of data set [4] is Mus musculus. Put plainly: Activity at p53 in human SJSA1 cells xenografted po dosed mouse assessed as induction of p21 mRNA expression administered qd for 4 days by RT-PCR analysis relative to control. Format: functional, organism-based. Conditions: SJSA-1. In outline:
(§1)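 Female athymic nude mice carrying subcutaneous SJSA-1 tumours (5 × 10^6 cells implanted; dosing at ∼175 mm3). Oral dosing q.d. for 4 days. Tumours were snap-frozen and p21 mRNA measured by quantitative RT-PCR. Reported as mean fold induction over vehicle tumours, with SEM.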

Data set [5] in a line: Volume of distribution in cynomolgus monkey. Conditions: in vivo. Format: ADME, organism-based, Macaca fascicularis.
In data set [6] the test system is Mus musculus. Put plainly: Activity at p53 in human SJSA1 cells xenografted mouse assessed as induction of p21 mRNA expression at 150 mg/kg, qd for 4 days by RT-PCR analysis. Conditions: SJSA-1. Also noted: dose 150 mg/kg. The data set is classed as functional, organism-based. In outline: as §1
The subject of data set [7] is SJSA-1. Nature of the data set: Antitumor activity against human SJSA1 cells xenografted in athymic nude mouse assessed as tumor growth regression at 150 mg/kg, po qd for 14 days. The data set is classed as functional, organism-based. Also noted: dose 150 mg/kg. (Xenograft models place foreign cells or tissue in a host animal.)
The nature of data set [8]: Volume of distribution at steady state in rat. The data set is classed as ADME, organism-based. The following applies: in vivo, read-out: Vdss.
Data set [9] can be described thus: Volume of distribution at steady state in mouse. Format: ADME, organism-based. The following applies: in vivo, read-out: Vdss.
Data set [10] relates to SJSA-1. Nature of the data set: Antitumor activity against human SJSA1 cells xenografted in po dosed mouse assessed as tumor growth inhibition administered bid measured twice per weak. The data set is classed as functional, organism-based. In outline: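 Female athymic nude mice implanted subcutaneously with 5 × 10^6 SJSA-1 cells. Vehicle or compound at 25, 50, 75 or 100 mg/kg b.i.d. by oral gavage, starting on day 10 at ∼200 mm3 tumours (n = 10/group). Tumour size and body weight measured twice weekly; mean tumour volume ± SEM.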

For data set [11], the system named is SJSA-1. Nature of the data set: animal or person. Conditions: Mus musculus, SJSA-1, po, 336 h.
The test system of data set [12] is HCT-116. Put plainly: Induction of p21 mRNA expression in p53 deficient human HCT116 cells after 7 hrs by RT-PCR analysis. Format: functional, cell-based. In outline:
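HCT116 p53−/− cells exposed to compound for 7 h. Total RNA extracted and p21 mRNA quantified by quantitative RT-PCR.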

Data set [13] addresses T2, PXR (NR1I2) (Homo sapiens, UniProt O75469).
T2 sequence (O75469 whole entry): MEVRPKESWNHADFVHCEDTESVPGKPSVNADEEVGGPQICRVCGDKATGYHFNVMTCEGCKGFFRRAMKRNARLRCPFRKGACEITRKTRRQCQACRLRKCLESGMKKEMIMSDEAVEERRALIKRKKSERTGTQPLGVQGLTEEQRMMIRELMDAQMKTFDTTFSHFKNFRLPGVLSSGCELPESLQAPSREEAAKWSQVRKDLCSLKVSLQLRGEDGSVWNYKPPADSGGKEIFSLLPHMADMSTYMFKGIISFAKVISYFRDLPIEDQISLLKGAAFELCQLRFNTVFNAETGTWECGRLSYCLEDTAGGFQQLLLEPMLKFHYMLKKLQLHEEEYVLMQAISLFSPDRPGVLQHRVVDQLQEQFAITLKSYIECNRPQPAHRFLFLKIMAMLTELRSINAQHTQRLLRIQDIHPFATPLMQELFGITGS
Nature of the data set: Activation of human PXR at 2 uM relative to control. Conditions: read-out: Activity.

Data set [14] deals with T3, CYP3A4 (Homo sapiens, UniProt P08684). Nature of the data set: Inhibition of human CYP3A4 at 3 uM. Format: ADME.
T3 sequence (P08684 whole entry): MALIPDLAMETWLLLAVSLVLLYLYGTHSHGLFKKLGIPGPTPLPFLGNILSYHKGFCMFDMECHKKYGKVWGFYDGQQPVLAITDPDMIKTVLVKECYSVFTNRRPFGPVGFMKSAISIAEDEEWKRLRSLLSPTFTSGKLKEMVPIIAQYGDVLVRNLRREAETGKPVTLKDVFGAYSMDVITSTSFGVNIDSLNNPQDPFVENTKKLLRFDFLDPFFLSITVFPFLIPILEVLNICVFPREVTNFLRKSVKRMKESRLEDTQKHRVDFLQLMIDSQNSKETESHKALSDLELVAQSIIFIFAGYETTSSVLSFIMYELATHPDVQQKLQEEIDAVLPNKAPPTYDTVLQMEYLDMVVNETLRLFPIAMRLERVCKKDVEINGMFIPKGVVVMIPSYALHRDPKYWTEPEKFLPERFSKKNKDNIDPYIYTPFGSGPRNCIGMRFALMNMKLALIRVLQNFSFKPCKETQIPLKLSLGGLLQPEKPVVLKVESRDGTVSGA
Data set [15] addresses T3, CYP3A4. Put plainly: Time dependent inhibition of human CYP3A4 assessed as residual activity at 10 uM after 15 mins relative to control. The data set is classed as ADME. The following applies: read-out: Activity.
The nature of data set [16]: Intrinsic clearance in human hepatocytes assessed per million cells. The following applies: read-out: CLH. Format: ADME, cell-based, Hepatocyte.
Data set [17] can be described thus: Plasma clearance in rat. The data set is classed as ADME, organism-based.
Data set [18] can be described thus: Oral bioavailability in rat. Format: ADME, organism-based. Conditions: in vivo.
Data set [19] is described as follows: Plasma clearance in mouse. Format: ADME, organism-based.
Data set [20] in a line: Oral bioavailability in mouse. The following applies: in vivo. Format: ADME, organism-based.
In data set [21] the test system is SJSA-1. Put plainly: animal or person. The following applies: Mus musculus, SJSA-1, po, 336 h, read-out: TGI.
For data set [22], the system named is SJSA-1. Put plainly: Antitumor activity against human SJSA1 cells xenografted in po dosed athymic nude mouse assessed as tumor growth inhibition administered qd after 14 days.
For data set [23], the system named is Mus musculus. Nature of the data set: Activity at p53 in human SJSA1 cells xenografted po dosed mouse assessed as induction of p21 mRNA expression administered once measured after 6 hrs by RT-PCR analysis. The following applies: SJSA-1.

The source made the active and inactive calls. No cut-off for these calls is given here. Some results are limits rather than exact numbers.

T1 sequence (P04637 whole entry): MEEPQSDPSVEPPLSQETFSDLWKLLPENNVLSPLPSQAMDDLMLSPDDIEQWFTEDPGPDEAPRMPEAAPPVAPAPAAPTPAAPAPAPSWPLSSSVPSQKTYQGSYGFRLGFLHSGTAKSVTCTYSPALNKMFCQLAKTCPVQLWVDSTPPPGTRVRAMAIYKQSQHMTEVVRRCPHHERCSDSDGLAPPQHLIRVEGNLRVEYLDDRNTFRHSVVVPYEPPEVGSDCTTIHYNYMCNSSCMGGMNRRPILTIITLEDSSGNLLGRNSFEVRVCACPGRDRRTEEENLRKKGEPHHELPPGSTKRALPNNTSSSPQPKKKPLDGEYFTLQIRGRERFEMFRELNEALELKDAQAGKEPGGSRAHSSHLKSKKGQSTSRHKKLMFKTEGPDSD
T1 sequence (Q00987 whole entry): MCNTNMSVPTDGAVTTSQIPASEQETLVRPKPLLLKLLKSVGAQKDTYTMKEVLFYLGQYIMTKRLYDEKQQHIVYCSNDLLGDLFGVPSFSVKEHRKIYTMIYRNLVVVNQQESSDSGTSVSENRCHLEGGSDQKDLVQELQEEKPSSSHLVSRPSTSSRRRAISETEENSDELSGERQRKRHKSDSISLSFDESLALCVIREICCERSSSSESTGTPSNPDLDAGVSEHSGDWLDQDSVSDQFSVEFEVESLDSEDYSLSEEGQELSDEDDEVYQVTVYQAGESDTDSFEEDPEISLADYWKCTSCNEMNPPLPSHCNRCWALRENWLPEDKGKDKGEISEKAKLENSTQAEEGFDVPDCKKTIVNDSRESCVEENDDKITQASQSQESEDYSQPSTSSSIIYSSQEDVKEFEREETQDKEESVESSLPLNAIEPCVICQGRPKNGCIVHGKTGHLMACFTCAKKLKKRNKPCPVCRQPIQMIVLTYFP

As a reminder, the IC50 is the concentration at which inhibition is half-maximal. Regarding `O=C(O)CC[C@H]1C[C@H](c2cccc(Cl)c2)[C@@H](c2ccc(Cl)cc2)N(CC2CC2)C1=O`, the values for the IC50 in data set [1] and in [2] were 570 nM and 6630 nM, respectively.

As for `CCOC(=O)[C@@H](CC)N1C(=O)CC[C@H](c2cccc(Cl)c2)[C@H]1c1ccc(Cl)cc1` (racemic), the values for the IC50 in data set [1] and in data set [2] were 3500 nM and above 30000 nM, respectively.

As to `CC[C@@H](C(=O)OC(C)(C)C)N1C(=O)[C@@H](Cc2nnn[nH]2)C[C@H](c2cccc(Cl)c2)[C@H]1c1ccc(Cl)cc1`, the IC50 in data set [1] was 1.8 nM; in data set [2], 20.3 nM; in data set [3] it was 312 nM.

Regarding `CCOC(=O)[C@H](C)N1C(=O)CC[C@H](c2cccc(Cl)c2)[C@H]1c1ccc(Cl)cc1` (racemic), the IC50 in data set [1] is 1700 nM; in data set [2] it was above 30000 nM.

On to `CCCN1C(=O)CC[C@H](c2cccc(Cl)c2)[C@H]1c1ccc(Cl)cc1` (racemic), for which the IC50 in [1] is 1900 nM; in data set [2] it was above 30000 nM.

For the molecule `CCOC(=O)[C@H](CC)N1C(=O)CC[C@H](c2cccc(Cl)c2)[C@H]1c1ccc(Cl)cc1` (racemic), the IC50 worked out at 940 nM in data set [1] and 18700 nM in [2].

Usually ED50 stands for the dose at which the effect has come halfway, by size or by number of responders. For `CC[C@@H]([C@H](C)O)N1C(=O)[C@@](C)(CC(=O)O)C[C@H](c2cccc(Cl)c2)[C@H]1c1ccc(Cl)cc1`, the Activity entry in data set [4], in [6] and in data set [10] was “Dose-dependent effect” throughout. Also, the Vd turned out to be 6.2 L/kg in data set [5], 12 L/kg in data set [8] and 5.2 L/kg in data set [9]. For the same molecule, the Activity entry in data set [7] is “Active”. This molecule also came in with an ED50 in data set [11] of 78 mg/kg.

`CCC(CC)N1C(=O)[C@@](C)(CC(=O)O)C[C@H](c2cccc(Cl)c2)[C@H]1c1ccc(Cl)cc1` came in with an IC50 in data set [3] of 540 nM.

Consider `O=C1CC[C@H](c2cccc(Cl)c2)[C@@H](c2ccc(Cl)cc2)N1` (racemic), for which the IC50 in data set [1] was 10000 nM; in data set [2], above 30000 nM.

One may read the inhibition as the drop in the measured response relative to a control, in per cent. As a reminder, the clearance is a measure of how efficiently the substance is removed, as volume per time. As usually defined, the bioavailability is dose-corrected exposure relative to a reference, in per cent. For the molecule `CC[C@@H](C(=O)OC(C)(C)C)N1C(=O)[C@@](C)(CC(=O)O)C[C@H](c2cccc(Cl)c2)[C@H]1c1ccc(Cl)cc1`, in data set [12], the Activity entry was “inactive”. Moreover, the activity at 2 µM in data set [13] came out at 27%. 3 µM produced 40% inhibition in data set [14]. Moreover, the activity at 0.25 h, 10 µM in data set [15] came out at 77%. Further, the hepatocyte CLint in [16] worked out at 26 µL/min/1e6 cells. Besides, the clearance is 45 mL/min/kg in data set [17] and 25 mL/min/kg in data set [19]. For the same molecule, the Vd came out at 1.5 L/kg in data set [8] and 1.3 L/kg in data set [9]. For the same molecule, the results for the bioavailability in [18] and in data set [20] were 77% and 36%, respectively. Further, the inhibition in vivo at 200 mg/kg in data set [21] came to 91%. For the same molecule, the median effective dose (ED50) in [11] is 118 mg/kg. For the same molecule, the TGI entry in [22] was “Dose-dependent effect”. Moreover, in [23], the Activity result is “Dose-dependent effect”.

On to `C=CC[C@H]1C[C@H](c2cccc(Cl)c2)[C@@H](c2ccc(Cl)cc2)N(CC2CC2)C1=O`, for which the figures for the IC50 in data set [1] and in [2] were 6500 nM and above 30000 nM, respectively.

`O=C1CC[C@H](c2cccc(Cl)c2)[C@@H](c2ccc(Cl)cc2)N1CC1CC1` (racemic) yielded an IC50 in data set [1] of 1500 nM.

Consider `COC(=O)CN1C(=O)CC[C@H](c2cccc(Cl)c2)[C@H]1c1ccc(Cl)cc1` (racemic), for which the IC50 is 5500 nM in [1] and above 30000 nM in data set [2].

As for `CCCCN1C(=O)CC[C@H](c2cccc(Cl)c2)[C@H]1c1ccc(Cl)cc1` (racemic), the half-inhibitory concentration (IC50) in [1] is 2700 nM; in data set [2], above 30000 nM.

Take `CC(C)CN1C(=O)CC[C@H](c2cccc(Cl)c2)[C@H]1c1ccc(Cl)cc1` (racemic): the results for the IC50 in data set [1] and in data set [2] were 2300 nM and above 30000 nM, respectively.

As for `O=C1CC[C@H](c2cccc(Cl)c2)[C@@H](c2ccc(Cl)cc2)N1CC1CC1`, the IC50 in data set [1] is 820 nM; in data set [2] it was above 30000 nM.

In the case of `O=C(O)CC[C@@H]1C[C@H](c2cccc(Cl)c2)[C@@H](c2ccc(Cl)cc2)N(CC2CC2)C1=O`, the figures for the concentration for half-maximal inhibition (IC50) in data set [1] and in data set [2] were 340 nM and 6640 nM, respectively.

As to `O=C1CC[C@H](c2cccc(Cl)c2)[C@@H](c2ccc(Cl)cc2)N1Cc1ccccc1` (racemic), the results for the IC50 in data set [1] and in [2] were 5400 nM and above 30000 nM, respectively.

With `N#CC[C@H]1C[C@H](c2cccc(Cl)c2)[C@@H](c2ccc(Cl)cc2)N(CC2CC2)C1=O`, the figures for the IC50 in [1] and in data set [2] were 2340 nM and above 30000 nM, respectively.

`CCC[C@@H](C(=O)OCC)N1C(=O)CC[C@H](c2cccc(Cl)c2)[C@H]1c1ccc(Cl)cc1` (racemic): the IC50 in data set [1] was 1400 nM; in data set [2], above 30000 nM.

Turning to `CC[C@@H](C(=O)OC(C)(C)C)N1C(=O)[C@@](C)(Cc2nnn[nH]2)C[C@H](c2cccc(Cl)c2)[C@H]1c1ccc(Cl)cc1`, the IC50 in [1] amounted to 0.9 nM; in data set [2], 9 nM; in [3], 170 nM. The activity at 2 µM in data set [13] worked out at 65%. In addition, the inhibition at 3 µM in [14] was 80%. In addition, in [15], the activity at 0.25 h, 10 µM is 30%.

Take `O=C1CC[C@@H](c2cccc(Cl)c2)[C@H](c2ccc(Cl)cc2)N1CC1CC1`: the IC50 in data set [1] and in data set [2] was above 30000 nM throughout.

For the origin of these results see ChEMBL document CHEMBL2176930, “Structure-based design of novel inhibitors of the MDM2-p53 interaction” (J Med Chem, 2012).
